Data from ChEMBL document CHEMBL4190373, “Tumor Targeting with Novel Pyridyl 6-Substituted Pyrrolo[2,3- d]Pyrimidine Antifolates via Cellular Uptake by Folate Receptor α and the Proton-Coupled Folate Transporter and Inhibition of De Novo Purine Nucleotide Biosynthesis” (J Med Chem, 2018).
Activity calls are given as the source filed them. The calls are words filed in the database; no cut-off is given here.

Key:
[1] = target: T1, Proton-coupled folate transporter (Homo sapiens) (UniProt Q96NT5); test: Inhibition of [3H]MTX uptake at human PCFT expressed in Chinese hamster R2/PCFT4 cells at 1 uM at pH 5.5 by scintillation counting method relative to control; assay type: cell-based
T1 sequence (whole entry): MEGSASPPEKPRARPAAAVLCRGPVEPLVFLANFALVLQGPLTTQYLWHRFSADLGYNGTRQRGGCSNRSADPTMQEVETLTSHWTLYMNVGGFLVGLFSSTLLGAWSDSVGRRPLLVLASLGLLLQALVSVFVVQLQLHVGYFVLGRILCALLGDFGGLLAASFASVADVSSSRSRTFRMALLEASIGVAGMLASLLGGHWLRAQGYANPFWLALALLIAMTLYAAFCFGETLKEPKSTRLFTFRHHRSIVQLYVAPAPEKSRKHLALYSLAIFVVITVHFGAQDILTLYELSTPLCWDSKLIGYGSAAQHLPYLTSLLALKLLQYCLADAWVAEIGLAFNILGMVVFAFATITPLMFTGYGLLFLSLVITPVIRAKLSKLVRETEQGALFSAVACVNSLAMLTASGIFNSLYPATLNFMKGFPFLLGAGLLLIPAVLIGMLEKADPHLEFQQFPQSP
Summary of the method: (§1)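 Buffers: MES-buffered saline pH 5.5 or HEPES-buffered saline pH 6.8, with 1 or 10 µM inhibitor. Quenched with ice-cold DPBS, counted by scintillation, normalized to protein and untreated controls. Mean ± SE, 3 experiments.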

Mus musculus [2] = test: Toxicity in folate-deficient diet fed ICR SCID mouse assessed as body weight loss at […], iv administered every 4 days for 4 times starting on day 3 measured twice per week; conditions: in vivo
[3] = target: T1, Proton-coupled folate transporter (Homo sapiens); test: Inhibition of [3H]MTX uptake at human PCFT expressed in Chinese hamster R2/PCFT4 cells at 10 uM at pH 6.8 by scintillation counting method relative to control; assay type: cell-based; summary of the method: as §1
IGROV-1 [4] = test: Antitumor activity against human IGROV1 cells xenografted in folate-deficient diet ICR SCID mouse assessed as tumor growth delay time at […], iv administered every 4 days for 4 times starting on day 3 measured twice per week
[5] = target: T1, Proton-coupled folate transporter (Homo sapiens); conditions: 1 uM
[6] = Cytotoxicity in RFC-null Chinese hamster R2 cells assessed as reduction in cell viability measured after 96 hrs by Cell-Titer Blue assay; assay type: cell-based; conditions: Cricetulus griseus, R2, 96 h
Summary of the method: (§2)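 CHO sublines expressing human PCFT (R2/PCFT4) or RFC (PC43-10), transporter-null R2, and empty-vector R2(VC). Continuous drug up to 1000 nM, up to 96 h, CellTiter-Blue fluorescence.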

[7] = target: T1, Proton-coupled folate transporter (Homo sapiens); test: Inhibition of [3H]MTX uptake at human PCFT expressed in Chinese hamster R2/PCFT4 cells at 1 to 10 uM at pH 5.5 to 6.8 by scintillation counting method; assay type: cell-based; summary of the method: as §1
KB [8] = test: Antiproliferative activity against human KB cells expressing human RFC/FR-alpha/PCFT assessed as reduction in cell viability up to 1000 nM measured after 96 hrs in presence of AICA by Cell-Titer Blue assay; assay type: functional, cell-based
KB [9] = test: Antiproliferative activity against human KB cells expressing human RFC/FR-alpha/PCFT assessed as reduction in cell viability measured after 96 hrs by Cell-Titer Blue assay; assay type: functional, cell-based
[10] = target: Folate receptor beta (Homo sapiens) (UniProt P14207); test: Displacement of [3H]folic acid from human FR-beta receptor expressed in Chinese hamster D4 cells measured after 15 mins; assay type: cell-based
Folate receptor beta (Homo sapiens), sequence (P14207 17-230 limits assumed): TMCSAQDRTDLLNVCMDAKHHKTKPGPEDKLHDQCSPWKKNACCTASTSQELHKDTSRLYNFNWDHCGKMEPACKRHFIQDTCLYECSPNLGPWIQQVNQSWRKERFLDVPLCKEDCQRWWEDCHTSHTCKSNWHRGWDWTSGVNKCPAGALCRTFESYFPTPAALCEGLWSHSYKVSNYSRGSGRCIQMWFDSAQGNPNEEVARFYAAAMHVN

KB [11] = test: Antiproliferative activity against human KB cells expressing human RFC/FR-alpha/PCFT assessed as reduction in cell viability measured after 96 hrs in presence of folic acid by Cell-Titer Blue assay; assay type: functional, cell-based
KB [12] = test: Antiproliferative activity against human KB cells expressing human RFC/FR-alpha/PCFT assessed as reduction in cell viability up to 1000 nM measured after 96 hrs in presence of adenosine by Cell-Titer Blue assay; assay type: functional, cell-based
KB [13] = test: Antiproliferative activity against human KB cells expressing human RFC/FR-alpha/PCFT assessed as reduction in cell viability up to 1000 nM measured after 96 hrs in presence of thymidine by Cell-Titer Blue assay; assay type: functional, cell-based
[14] = target: Folate receptor alpha (Homo sapiens) (UniProt P15328); test: Displacement of [3H]folic acid from human FR-alpha receptor expressed in Chinese hamster RT16 cells measured after 15 mins; assay type: cell-based
Folate receptor alpha (Homo sapiens), sequence (P15328 25-234 limits assumed): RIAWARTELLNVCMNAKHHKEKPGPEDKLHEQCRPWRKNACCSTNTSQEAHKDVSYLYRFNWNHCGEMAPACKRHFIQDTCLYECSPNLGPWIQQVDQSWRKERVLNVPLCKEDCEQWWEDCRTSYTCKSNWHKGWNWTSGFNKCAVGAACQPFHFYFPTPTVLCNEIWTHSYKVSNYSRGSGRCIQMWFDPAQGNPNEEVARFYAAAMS
Summary of the method: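 RT16 (FRα) or D4 (FRβ) CHO cells, ~5 x 10^6 per dish, stripped of bound folate with pH 3.5 acetate buffer. Then incubated in HEPES-buffered saline pH 7.4 with 50 nM [3H]folic acid ± unlabeled ligand 1-1000 nM. Bound label normalized to protein. […] Mean ± SE, 3 experiments.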

[15] = Growth inhibition of Chinese hamster R2(VC) cells after 96 hrs celltiter-blue assay; conditions: Cricetulus griseus; summary of the method: as §2
[16] = target: T1, Proton-coupled folate transporter (Homo sapiens); test: Inhibition of [3H]MTX uptake at human PCFT expressed in Chinese hamster R2/PCFT4 cells at 10 uM at pH 5.5 by scintillation counting method relative to control; assay type: cell-based; summary of the method: as §1
IGROV-1 [17] = test: Antiproliferative activity against human IGROV1 cells expressing human FR-alpha/PCFT assessed as reduction in cell viability measured after 96 hrs in presence of folic acid by Cell-Titer Blue assay; assay type: functional, cell-based; conditions: IGROV-1, 96 h
Summary of the method: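 IGROV1 growth inhibition in folate-free RPMI 1640 with 10% dialyzed FBS, 2 nM leucovorin and 2 mM L-glutamine, with 200 nM folic acid added to block FR-mediated uptake. Drug present continuously up to 1000 nM for up to 96 h. Readout by CellTiter-Blue fluorescence.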

[18] = target: T2, Trifunctional purine biosynthetic protein adenosine-3 (Homo sapiens, UniProt P22102); test: Inhibition of GARFTase in human KB cells assessed as decrease in [14C]formyl GAR accumulation preincubated for 30 mins followed by [14C]glycine addition measured after 15 hrs in presence of azaserine by ion-exchange chromatographic assay; assay type: cell-based
T2 sequence (P22102 whole entry): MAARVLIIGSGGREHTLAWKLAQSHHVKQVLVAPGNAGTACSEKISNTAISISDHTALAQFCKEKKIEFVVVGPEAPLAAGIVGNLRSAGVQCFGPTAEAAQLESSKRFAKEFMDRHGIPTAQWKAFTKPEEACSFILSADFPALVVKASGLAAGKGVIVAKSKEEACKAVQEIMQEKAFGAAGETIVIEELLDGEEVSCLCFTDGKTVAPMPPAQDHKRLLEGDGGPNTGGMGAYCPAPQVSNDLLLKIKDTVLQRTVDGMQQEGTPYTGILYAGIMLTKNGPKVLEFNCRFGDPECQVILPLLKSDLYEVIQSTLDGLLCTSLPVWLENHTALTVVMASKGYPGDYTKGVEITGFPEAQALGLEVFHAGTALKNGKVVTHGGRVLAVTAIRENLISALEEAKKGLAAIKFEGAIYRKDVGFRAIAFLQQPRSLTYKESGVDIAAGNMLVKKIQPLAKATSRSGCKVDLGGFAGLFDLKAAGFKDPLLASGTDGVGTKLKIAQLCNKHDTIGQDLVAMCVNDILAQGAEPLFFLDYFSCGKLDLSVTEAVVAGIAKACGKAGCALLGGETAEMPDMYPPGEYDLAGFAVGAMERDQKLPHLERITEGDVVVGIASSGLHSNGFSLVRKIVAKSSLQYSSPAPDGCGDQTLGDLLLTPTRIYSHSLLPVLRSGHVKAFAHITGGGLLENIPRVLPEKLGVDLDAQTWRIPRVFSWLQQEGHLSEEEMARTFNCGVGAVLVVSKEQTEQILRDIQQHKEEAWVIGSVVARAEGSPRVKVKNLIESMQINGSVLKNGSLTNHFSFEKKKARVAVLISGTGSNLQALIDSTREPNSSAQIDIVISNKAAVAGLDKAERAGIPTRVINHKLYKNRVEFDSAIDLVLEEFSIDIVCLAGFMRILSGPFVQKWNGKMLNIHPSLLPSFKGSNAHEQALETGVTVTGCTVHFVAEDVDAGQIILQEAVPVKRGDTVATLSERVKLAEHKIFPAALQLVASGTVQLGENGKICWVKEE

Mus musculus [19] = test: Toxicity in folate-deficient diet fed ICR SCID mouse assessed as body weight loss at 150 mg/kg, iv administered every 2 days for 8 times starting on day 3 measured twice per week; assay type: organism-based; conditions: in vivo, 48 h
Summary of the method: (§3)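 Female SCID mice, 10 weeks, ~20 g. Fed folate-deficient or folate-replete diet from 14 days before bilateral s.c. IGROV1 tumor fragments (30-60 mg, trocar). […] Weighed daily, tumors measured twice weekly. Growth delay = T-C days to 1000 mg, median.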

IGROV-1 [20] = test: Antitumor activity against human IGROV1 cells xenografted in folate-deficient diet fed ICR SCID mouse assessed as tumor growth delay time at 150 mg/kg, iv administered every 2 days for 8 times starting on day 3 measured twice per week; assay type: functional; summary of the method: as §3
[21] = target: T3, Proton-coupled folate transporter (Homo sapiens, UniProt Q96NT5); test: Inhibition of [3H]MTX uptake at human PCFT expressed in Chinese hamster R2/PCFT4 cells at pH 5.5 measured after 2 mins by Dixon plot analysis; assay type: cell-based
T3 sequence (Q96NT5 whole entry): T1 sequence (whole entry)

IGROV-1 [22] = test: Antitumor activity against human IGROV1 cells xenografted in folate-deficient diet fed ICR SCID mouse assessed as tumor growth inhibition at 150 mg/kg, iv administered every 2 days for 8 times starting on day 3 measured twice per week up to 49 days; assay type: functional, organism-based; summary of the method: as §3
IGROV-1 [23] = test: Antitumor activity against human IGROV1 cells xenografted in high folate diet fed ICR SCID mouse assessed as tumor growth inhibition at 150 mg/kg, iv administered every 2 days for 8 times starting on day 3 measured twice per week; assay type: functional, organism-based; summary of the method: as §3
IGROV-1 [24] = test: Antiproliferative activity against human IGROV1 cells expressing human FR-alpha/PCFT assessed as reduction in cell viability measured after 96 hrs by Cell-Titer Blue assay; assay type: functional, cell-based; conditions: IGROV-1, 96 h

Nc1nc2[nH]cc(CCc3ccc(C(=O)N[C@@H](CCC(=O)O)C(=O)O)cc3)c2c(=O)[nH]1 [PEMETREXED]
inhibition [1]: 85%
Activity (Mus musculus [2]): 14%
inhibition [3]: 75%
Time (IGROV-1 [4]): 0 days
inhibition [5]: 40%
IC50 [6]: 849 nM

CN(Cc1cnc2nc(N)nc(N)c2n1)c1ccc(C(=O)N[C@@H](CCCNC(=O)c2ccccc2C(=O)O)C(=O)O)cc1
inhibition [7]: inactive

Nc1nc2[nH]c(CCCCc3cccc(C(=O)N[C@@H](CCC(=O)O)C(=O)O)n3)cc2c(=O)[nH]1
Activity (KB [8]): inactive
IC50 (KB [9]): 667 nM
inhibition [10]: inactive
IC50 (KB [11]): > 1000 nM
IC50 [6]: > 1000 nM
Activity (KB [12]): inactive
Activity (KB [13]): Active
inhibition [14]: inactive
IC50 [15]: > 1000 nM

Nc1nc2[nH]c(CCC#Cc3ccc(C(=O)N[C@@H](CCC(=O)O)C(=O)O)nc3)cc2c(=O)[nH]1
IC50 (KB [9]): > 1000 nM
IC50 (KB [11]): > 1000 nM
IC50 [6]: > 1000 nM
IC50 [15]: > 1000 nM

Nc1nc2[nH]c(CCCCc3ccc(C(=O)N[C@@H](CCC(=O)O)C(=O)O)cc3)cc2c(=O)[nH]1
inhibition [1]: 50%
inhibition [3]: 35%
IC50 (KB [11]): > 1000 nM
inhibition [16]: > 90%
IC50 (IGROV-1 [17]): > 1000 nM
inhibition [5]: 0%
IC50 [6]: > 1000 nM
inhibition [14]: Active
IC50 [15]: > 1000 nM

CN(Cc1cnc2nc(N)nc(N)c2n1)c1ccc(C(=O)N[C@@H](CCC(=O)O)C(=O)O)cc1 [METHOTREXATE]
IC50 [15]: > 1000 nM

Nc1nc2[nH]c(CCC#Cc3ccc(C(=O)N[C@@H](CCC(=O)O)C(=O)O)cn3)cc2c(=O)[nH]1
IC50 (KB [9]): > 1000 nM
IC50 (KB [11]): > 1000 nM
IC50 [6]: > 1000 nM
IC50 [15]: > 1000 nM

Nc1nc2[nH]c(CCCCc3ccc(C(=O)N[C@@H](CCC(=O)O)C(=O)O)cn3)cc2c(=O)[nH]1
Activity (KB [8]): inactive
IC50 (KB [9]): 17.4 nM
inhibition [10]: Active
IC50 [18]: 4.8 nM
IC50 (KB [11]): > 1000 nM
IC50 [6]: > 1000 nM
Activity (KB [12]): inactive
Activity (KB [13]): Active
inhibition [14]: Active
IC50 [15]: > 1000 nM

Nc1nc2[nH]c(CCC#Cc3cccc(C(=O)N[C@@H](CCC(=O)O)C(=O)O)n3)cc2c(=O)[nH]1
IC50 (KB [9]): > 1000 nM
IC50 (KB [11]): > 1000 nM
IC50 [6]: > 1000 nM
IC50 [15]: > 1000 nM

Nc1nc2[nH]c(CCCCc3ccc(C(=O)N[C@@H](CCC(=O)O)C(=O)O)nc3)cc2c(=O)[nH]1
Activity (KB [8]): inactive
IC50 (KB [9]): 0.37 nM
Activity (Mus musculus [19]): 5%
inhibition [1]: 70%
inhibition [3]: 40%
Time (IGROV-1 [20]): 45 days
Ki [21]: 332 nM
IC50 (KB [11]): 368 nM
inhibition [16]: > 90%
TGI (IGROV-1 [22]): Active
IC50 (IGROV-1 [17]): 846 nM
inhibition [5]: 10%
IC50 [6]: > 1000 nM
TGI (IGROV-1 [23]): inactive
Activity (KB [12]): inactive
Activity (KB [13]): Active
IC50 [15]: > 1000 nM
IC50 (IGROV-1 [24]): 0.68 nM

C#CCC(Cc1cnc2nc(N)nc(N)c2n1)c1ccc(C(=O)N[C@@H](CCC(=O)O)C(=O)O)cc1 (mixture of isomers) [PRALATREXATE]
IC50 [6]: 819 nM
IC50 [15]: > 1000 nM
